pIC50: −log10 of the molar value.
How the values were obtained:
Jurkat = experiment: Antiproliferative activity against human Jurkat cells after 72 hrs by MTT assay; type: functional, cell-based
Summary of the method: (§1)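 Cells in medium with 10% FBS, seeded at 8×10^3 per well, 18 h at 37 °C, 5% CO2, then graded compound concentrations (DMSO ≤0.25%) for 72 h. Viability by MTT. […] Mean ± SE of dose-response curves from at least three independent experiments.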

HT-29 = experiment: Antiproliferative activity against human HT-29 cells after 72 hrs by MTT assay; type: functional, cell-based; conditions: HT-29, 72 h
HeLa = experiment: Antiproliferative activity against human HeLa cells after 72 hrs by MTT assay; type: functional, cell-based
A549 = experiment: Antiproliferative activity against human A549 cells after 72 hrs by MTT assay; type: functional, cell-based; conditions: A549, 72 h
RS4-11 = experiment: Antiproliferative activity against human RS4:11 cells after 72 hrs by MTT assay; type: functional, cell-based; conditions: RS4-11, 72 h; summary of the method: as §1
[1] = target: T1, Vascular endothelial growth factor receptor 2 (Homo sapiens, UniProt P35968); experiment: Inhibition of VEGFR2 (unknown origin)
Tubulin (Bos taurus) = Tubulin (Bos taurus) (UniProt Q6B856+Q862L2+Q862F3); experiment: Inhibition of [3H]-colchicine binding to bovine brain tubulin at 1 to 5 uM after 20 mins relative to control
Summary of the method: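 Colchicine-binding inhibition in mixtures of 1 μM tubulin, 5 μM [3H]colchicine and test compound at 1 or 5 μM.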

[2] = target: Epidermal growth factor receptor (Homo sapiens, UniProt P00533); experiment: Inhibition of wild type EGFR (unknown origin) by bioluminescent ADP-glo kinase assay
Tubulin = Tubulin (Bos taurus, UniProt Q6B856+Q862L2+Q862F3); experiment: Inhibition of bovine brain tubulin polymerization after 20 mins
Summary of the method: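 Bovine brain tubulin (10 μM) preincubated with varying compound concentrations in 0.8 M monosodium glutamate, pH 6.6, at 30 °C, then chilled to 0 °C. 0.4 mM GTP added, mixtures warmed to 30 °C, assembly followed by turbidity at 350 nm.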

[3] = target: T1, Vascular endothelial growth factor receptor 2; experiment: Inhibition of wild type VEGFR2 (unknown origin) by bioluminescent ADP-glo kinase assay
B16 = experiment: Antitumor activity against mouse B16 cells allografted in C57BL/6 mouse assessed as reduction in tumor burden at 30 mg/kg, ip dosing starting on day 9 post tumor injection administered […] on day 9,11, 13 and 15 relative to control; type: functional; set-up: scale not given: the % may be the effect or the level left
Summary of the method: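 Male C57BL/6 mice, six weeks old, given 2.5×10^5 BL6-B16 murine melanoma cells subcutaneously in the dorsolateral flank in PBS. Once tumours were palpable, compound in 50 µL DMSO was given intraperitoneally every other day from day 9 (days 9, 11, 13, 15); controls received vehicle. Tumour volume compared with control; 5 animals per group; mean ± SEM.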

Chain of Epidermal growth factor receptor (P00533 whole entry): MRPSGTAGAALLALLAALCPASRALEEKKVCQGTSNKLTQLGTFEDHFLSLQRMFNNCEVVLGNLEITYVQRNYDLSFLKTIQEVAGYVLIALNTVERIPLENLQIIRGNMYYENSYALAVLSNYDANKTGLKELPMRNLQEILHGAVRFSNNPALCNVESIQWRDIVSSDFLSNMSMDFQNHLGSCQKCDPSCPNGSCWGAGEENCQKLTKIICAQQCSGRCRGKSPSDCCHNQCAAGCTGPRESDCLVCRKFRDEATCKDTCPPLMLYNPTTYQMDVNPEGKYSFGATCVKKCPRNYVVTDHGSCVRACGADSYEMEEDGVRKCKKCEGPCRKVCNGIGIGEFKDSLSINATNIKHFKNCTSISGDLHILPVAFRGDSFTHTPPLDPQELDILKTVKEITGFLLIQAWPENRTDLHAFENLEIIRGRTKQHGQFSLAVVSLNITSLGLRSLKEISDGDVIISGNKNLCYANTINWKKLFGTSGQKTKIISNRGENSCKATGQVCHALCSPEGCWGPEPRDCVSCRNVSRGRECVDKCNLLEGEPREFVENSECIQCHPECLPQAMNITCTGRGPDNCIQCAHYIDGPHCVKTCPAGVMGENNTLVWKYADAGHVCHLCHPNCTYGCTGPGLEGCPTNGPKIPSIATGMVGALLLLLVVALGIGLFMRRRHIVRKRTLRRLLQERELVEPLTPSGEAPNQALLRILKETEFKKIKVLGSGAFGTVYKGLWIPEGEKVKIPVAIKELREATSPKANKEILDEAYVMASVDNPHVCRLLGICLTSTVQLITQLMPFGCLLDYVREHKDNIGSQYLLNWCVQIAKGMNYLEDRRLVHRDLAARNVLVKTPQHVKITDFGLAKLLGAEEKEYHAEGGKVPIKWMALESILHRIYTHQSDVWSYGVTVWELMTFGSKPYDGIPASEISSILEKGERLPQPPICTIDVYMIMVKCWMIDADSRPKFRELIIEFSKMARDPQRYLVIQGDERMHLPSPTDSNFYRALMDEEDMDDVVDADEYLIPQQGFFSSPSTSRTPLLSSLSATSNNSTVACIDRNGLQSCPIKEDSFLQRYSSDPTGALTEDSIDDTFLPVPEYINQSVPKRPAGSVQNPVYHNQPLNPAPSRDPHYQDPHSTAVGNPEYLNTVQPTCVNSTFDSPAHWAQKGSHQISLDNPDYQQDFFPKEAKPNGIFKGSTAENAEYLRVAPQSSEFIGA
T1 sequence (P35968 whole entry): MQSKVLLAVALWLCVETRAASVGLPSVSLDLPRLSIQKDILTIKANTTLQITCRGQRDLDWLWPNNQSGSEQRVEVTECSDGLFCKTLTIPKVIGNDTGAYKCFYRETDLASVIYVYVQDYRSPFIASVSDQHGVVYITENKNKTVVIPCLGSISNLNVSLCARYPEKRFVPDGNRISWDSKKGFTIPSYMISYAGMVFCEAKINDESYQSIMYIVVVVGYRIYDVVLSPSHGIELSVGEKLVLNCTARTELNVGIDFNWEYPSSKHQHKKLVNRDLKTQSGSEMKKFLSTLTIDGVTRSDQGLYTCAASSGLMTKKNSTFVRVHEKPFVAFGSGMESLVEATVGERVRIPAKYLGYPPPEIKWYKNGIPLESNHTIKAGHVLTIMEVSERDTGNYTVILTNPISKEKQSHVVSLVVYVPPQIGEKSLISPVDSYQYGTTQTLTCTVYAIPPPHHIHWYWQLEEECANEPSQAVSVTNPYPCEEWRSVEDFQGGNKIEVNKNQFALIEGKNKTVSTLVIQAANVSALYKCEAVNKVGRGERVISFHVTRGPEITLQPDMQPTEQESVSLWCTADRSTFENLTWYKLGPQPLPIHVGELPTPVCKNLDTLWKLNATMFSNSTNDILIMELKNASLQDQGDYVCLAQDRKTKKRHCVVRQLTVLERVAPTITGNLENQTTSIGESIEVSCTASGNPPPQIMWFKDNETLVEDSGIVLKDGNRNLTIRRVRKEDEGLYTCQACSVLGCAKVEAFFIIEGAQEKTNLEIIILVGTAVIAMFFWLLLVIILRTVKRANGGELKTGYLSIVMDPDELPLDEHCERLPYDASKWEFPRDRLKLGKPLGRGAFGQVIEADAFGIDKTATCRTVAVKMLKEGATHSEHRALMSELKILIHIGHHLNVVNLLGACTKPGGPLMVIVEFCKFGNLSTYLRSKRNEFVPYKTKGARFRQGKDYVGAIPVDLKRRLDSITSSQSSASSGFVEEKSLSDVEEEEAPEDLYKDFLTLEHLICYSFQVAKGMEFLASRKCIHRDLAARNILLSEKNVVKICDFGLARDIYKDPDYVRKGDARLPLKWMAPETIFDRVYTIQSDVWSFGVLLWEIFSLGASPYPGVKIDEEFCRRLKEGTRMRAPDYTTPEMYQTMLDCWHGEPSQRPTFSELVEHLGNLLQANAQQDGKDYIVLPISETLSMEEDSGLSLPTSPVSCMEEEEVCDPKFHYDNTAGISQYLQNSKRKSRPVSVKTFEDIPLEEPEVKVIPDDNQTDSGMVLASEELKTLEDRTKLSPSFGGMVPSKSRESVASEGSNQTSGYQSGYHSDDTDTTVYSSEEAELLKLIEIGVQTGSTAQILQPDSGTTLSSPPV

Row | pIC50 (Jurkat) | pIC50 (HT-29) | pIC50 (HeLa) | pIC50 (A549) | pIC50 (RS4-11) | pIC50 [1] | inhibition (Tubulin (Bos taurus)) [%] | pIC50 [2] | IC50 (Tubulin) [nM] | pIC50 [3] | Structure (SMILES) | Activity (B16) [%]
1 | 6.59 | 5.72 | 6.35 | 4.87 | 5.72 | – | – | – | – | – | COc1cc(Nc2ncnc3cc(-c4ccc(F)cc4)sc23)cc(OC)c1OC | –
2 | – | – | – | – | – | 7.10 | – | – | – | – | c1ccc(-c2cc3ncnc(Nc4ccc5[nH]ccc5c4)c3s2)cc1 | –
3 | 5.52 | 5.48 | 5.49 | 5.06 | 5.27 | – | – | – | – | – | COc1cccc(-c2cc3ncnc(Nc4cc(OC)c(OC)c(OC)c4)c3s2)c1 | –
4 | 8.30 | 7.22 | 6.77 | 6.37 | 8.40 | – | 31 | 7.28 | 2800 | < 6.00 | COc1ccc(-c2cc3ncnc(Nc4cc(OC)c(OC)c(OC)c4)c3s2)cc1 | –
5 | 8.52 | 7.06 | 7.05 | 6.22 | 8.30 | – | 36 | 6.56 | 3300 | – | COc1cc(Nc2ncnc3cc(-c4ccc(Cl)cc4)sc23)cc(OC)c1OC | –
6 | 8.00 | 6.46 | 6.77 | 5.64 | 6.59 | – | – | 7.64 | 10000 | < 6.00 | COc1cc(Nc2ncnc3cc(-c4ccccc4)sc23)cc(OC)c1OC | –
7 | – | – | – | – | – | – | – | – | – | – | COc1ccc(/C=C\c2cc(OC)c(OC)c(OC)c2)cc1OP(=O)([O-])[O-].[Na+].[Na+] [FOSBRETABULIN DISODIUM] | 34.9

From ChEMBL document CHEMBL4368913, “Design, Synthesis, and Biological Evaluation of 6-Substituted Thieno[3,2- d]pyrimidine Analogues as Dual Epidermal Growth Factor Receptor Kinase and Microtubule Inhibitors” (J Med Chem, 2019)
